In ChEMBL document CHEMBL1152895, “Diacylhydrazine derivatives as novel potential chitin biosynthesis inhibitors: design, synthesis, and structure-activity relationship” (Eur J Med Chem, 2009):
Active and inactive are the calls of the source. The rule behind the calls is not given here.

test system: Saccharomyces cerevisiae; experiment: Inhibition of yeast chitin synthase at 100 ug/mL by high throughput assay
Procedure, shortened: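 Cell-extract enzymatic assay of chitin synthesis. Cells were pelleted at 1500 × g for 10 min at 4 °C, then broken by grinding with glass beads under liquid nitrogen. Activity was scored as percent inhibition, also converted to D = log[a/(100−a)] − log Mw.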

Row | inhibition | SMILES
1 | Active | CCCCC(CCCC)N(NC(=O)c1ccccc1Cl)C(=O)c1cc(C)cc(C)c1
2 | Active | CCCCC(CCCC)N(NC(=O)c1cc(OC)c(OC)c(OC)c1)C(=O)c1ccccc1Cl
3 | Active | CCCCC(CCCC)N(NC(=O)c1ccccc1Cl)C(=O)c1ccccc1
4 | Active | CCCCC(CCCC)N(NC(=O)c1ccc(Cl)cc1Cl)C(=O)c1cc(C)cc(C)c1
5 | Active | CCCCC(CCCC)N(NC(=O)c1cc(C)cc(C)c1)C(=O)c1ccc(CC)cc1
6 | 81% | CCCCC(CCCC)N(NC(=O)c1ccccc1Cl)C(=O)c1ccccc1OC
7 | Active | CCCCC(CCCC)N(NC(=O)c1ccc(CC)cc1)C(=O)c1cc(F)c(OC)c(F)c1F
8 | Active | CCCCC(CCCC)N(NC(=O)c1cc(OC)c(OC)c(OC)c1)C(=O)c1cc(F)c(OC)c(F)c1F
9 | Active | CCCCC(CCCC)N(NC(=O)c1ccc(CC)cc1)C(=O)CCl
10 | Active | CCCCC(CCCC)N(NC(=O)c1cc(OC)c(OC)c(OC)c1)C(=O)c1cc(C)cc(C)c1
11 | Active | CCCCC(CCCC)N(NC(=O)c1ccc(Cl)cc1)C(=O)c1cc(C)cc(C)c1
12 | 79% | CCCCC(CCCC)N(NC(=O)c1ccc(CC)cc1)C(=O)c1ccccc1OC
13 | Active | CCCCC(CCCC)N(NC(=O)c1ccccc1Cl)C(=O)c1cccc(F)c1
14 | Active | CCCCC(CCCC)N(NC(=O)c1ccc(Cl)cc1)C(=O)c1ccccc1OC
15 | Active | CCCCC(CCCC)N(NC(=O)c1ccc(CC)cc1)C(=O)c1ccc2c(c1)OCO2
16 | Active | CCCCC(CCCC)N(NC(=O)c1ccc(CC)cc1)C(=O)c1cc(C)cc(C)c1
17 | Active | CCCCC(CCCC)N(NC(=O)c1ccc(CC)cc1)C(=O)c1ccccc1Cl
18 | Active | CCCCC(CCCC)N(NC(=O)c1cccc(OC)c1)C(=O)c1ccccc1
19 | Active | CCCCC(CCCC)N(NC(=O)c1ccccc1Cl)C(=O)c1ccc(F)cc1
